These results are taken from ChEMBL document CHEMBL1123944, “Tertiary 3- and 4-haloalkylamine analogues of oxotremorine as prodrugs of potent muscarinic agonists” (J Med Chem, 1988).

Structures are written as SMILES. Some results are limits rather than exact numbers.

Series [1] is described as follows: First order rate constant for cyclization of the compound. Format: ADME. Put shortly: (§1)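 Haloalkylamine (1.5–2 mM) in 50 mM sodium phosphate buffer, pH 7.4, at 37 °C. Released halide measured by argentometric titration. Data fitted by nonlinear regression to θ = 1 − e^(−k1·t), giving the apparent first-order constant k1. Means ± SE of three determinations.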

For series [2], the system named is Mus musculus. The series is described as follows: Muscarinic activity tested by measuring salivation in mice after iv administration. Format: functional. Put shortly: (§2)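 Male Swiss-Webster mice (24–30 g); compounds in ice-cold saline, used within 1 h, given ip or iv via tail vein. Salivation was scored by touching the mouth to absorbent paper at intervals over the first 10 min. Threshold dose estimated by the up-and-down method; mean ± SE.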

The species entered for the next series is Cavia porcellus. The series is described as follows: Muscarinic activity in isolated guinea pig ileum. Format: functional. Put shortly:
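Guinea pig ileum in Tyrode solution (pH 7.4, 37 °C) containing 0.3 mM hexamethonium. Isotonic contractions recorded at 1 g tension. Cumulative concentration-response curves used stepwise 2.15-fold increments, with oxotremorine as reference. Parent compounds were dissolved in ice-cold water. Cyclized forms were pre-incubated in 50 mM phosphate buffer pH 7.4 at 37 °C for 30 h, 2 h or 1 min depending on the compound. EC50 given as mean ± SE over n preparations.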

Series [3] relates to Mus musculus. The series is described as follows: Muscarinic activity tested by measuring salivation in mice after ip administration. Format: functional. Put shortly:
as §2

The test system of series [4] is Mus musculus. The series is described as follows: Muscarinic activity tested by measuring tremor in mice after ip administration. Format: functional. In short, it runs like this: (§3)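 Male Swiss-Webster mice (24–30 g) dosed ip or iv via tail vein with compound in ice-cold saline (held on ice ≤1 h). Intermittent spontaneous (grade 2) tremor judged visually. Threshold dose estimated by the up-and-down method; mean ± SE.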

Series [5] is filed under the species Mus musculus. The series is described as follows: Analgesic activity was measured by tail flick assay. Format: functional. In short, it runs like this:
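Male Swiss-Webster mice (24–30 g); drug in ice-cold saline (kept on ice ≤1 h), given ip after control reaction times were taken. Tail-flick reaction times recorded 10 min post-dose; responders were animals whose reaction time was at least twice control. Dose estimated by the up-and-down method.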
On the technique in general: In hot-plate and tail-flick tests a longer latency is read as antinociception.

Series [6] in a line: Toxicity was measured after iv administration. Format: organism-based. The conditions noted are these: mouse, in vivo. Put shortly:
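Male Swiss-Webster mice (24–30 g) dosed iv with compound in ice-cold saline. LD50 estimated by the up-and-down method, with mortality counted at 1 h; mean ± SE.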

A short description of series [7]: (§4) The equipotent molar ratio relative to oxotremorine (EPMR). Format: functional. Put shortly:
(§5)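 Ileum EC50 taken as a ratio to the oxotremorine EC50 in guinea pig ileum contracting in Tyrode (pH 7.4, 37 °C, 0.3 mM hexamethonium). Curves were cumulative with 2.15-fold steps. Compounds were tested as parents in ice-cold water or after pre-cyclization in pH 7.4 phosphate buffer at 37 °C. Mean ± SE.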

Series [8] has as its system Mus musculus. The series is described as follows: Muscarinic activity tested by measuring tremor in mice after iv administration. Format: functional. Put shortly:
as §3

Series [9] in a line: Half life was measured. Format: ADME. Put shortly: as §1
The nature of series [10]: as §4. Format: ADME. In short, it runs like this:
as §5

In general, ED50 refers to the dose that gives a 50% effect, or the effect in half of the subjects. Read a high ED50 as a need for a large dose. The EC50 is the concentration at which the effect is half-maximal. Broadly, the LD50 is the dose expected to kill half of the subjects tested. The low end stands for greater toxicity, the high end for lower toxicity. Usually half-life stands for how long it takes for the measured level to halve. Read a high half-life as slow decline.

The compound `CN(CC#CCN1CCCC1=O)CCCBr` showed a K1 in series [1] of 0.061 min⁻¹. In addition, the ED50 in the series on Mus musculus [2] was 2.9 µmol/kg; in the series with Mus musculus [3] it was 6 µmol/kg; in the series with Mus musculus [4], 15.6 µmol/kg; in the series listed under Mus musculus [5], 3.2 µmol/kg; in the series with Mus musculus [8], 6.3 µmol/kg. The EC50 in the series filed under Cavia porcellus turned out to be 114 nM. In series [6], this compound displayed an LD50 of 46.7 µmol/kg. Also, the Ratio in [7] is 2.49. In addition, the half-life in [9] amounted to 11.4 min.

Regarding `C[N+](C)(C)CCOC(N)=O.[Cl-]` [CARBACHOL], the Ratio in series [10] is listed as 2.6. A half-maximal response in the series filed under Cavia porcellus (EC50) required 120 nM.

Turning to `CN(CC#CCN1CCCC1=O)CCCl`, in [1], the K1 amounted to 0.019 min⁻¹. In series [9], the half-life came out at 36.5 min.

`CC1CCC(=O)N1CC#CCN(C)CCCBr` (stereo not given) had a K1 in series [1] of 0.0555 min⁻¹. Moreover, the ED50 with Mus musculus [2] is 38 µmol/kg; in the series on Mus musculus [3], 80.8 µmol/kg; in the series filed under Mus musculus [5], 111 µmol/kg. The compound also showed an EC50 in the series listed under Cavia porcellus of 1140 nM. The LD50 in [6] is greater than 250 µmol/kg. Moreover, the Ratio in series [7] amounted to 23.7. The half-life in [9] came to 12.5 min.

In series [1], `CN(CC#CCN1CCCC1=O)CCCCCl` showed a K1 greater than 2 min⁻¹. Also, the ED50 amounted to 1.1 µmol/kg with Mus musculus [2], 4.2 µmol/kg with Mus musculus [3], 10.3 µmol/kg in the series listed under Mus musculus [5] and 3.6 µmol/kg in the series with Mus musculus [8]. Further, the EC50 in the series listed under Cavia porcellus worked out at 538 nM. The compound also returned an LD50 in series [6] of 8 µmol/kg. The Ratio in [7] came to 10.2. In [9], the half-life was less than 0.4 min.

For `C[N+]1(CC#CCN2CCCC2=O)CCCC1`, the Ratio in [10] is reported as 8.31. The same compound displayed an EC50 in the series listed under Cavia porcellus of 401 nM.

As to `CN(CC#CCN1CCCC1=O)CCCI`, in [1], the K1 is 0.0491 min⁻¹. Further, the ED50 with Mus musculus [2] worked out at 4.5 µmol/kg; in the series on Mus musculus [3], 10.4 µmol/kg; with Mus musculus [4], 29.7 µmol/kg; in the series listed under Mus musculus [5] it was 7.7 µmol/kg; with Mus musculus [8], 8.9 µmol/kg. This compound also displayed an EC50 in the series listed under Cavia porcellus of 136 nM. Besides, the LD50 in series [6] was greater than 125 µmol/kg. Also, in [7], the Ratio is 2.95. For the same compound, the half-life in series [9] turned out to be 14.1 min.

In the case of `CN(CC#CCN1CCCC1=O)CCCCl`, the Ratio in series [10] was 2.78. In addition, the K1 in series [1] was 0.0016 min⁻¹. Moreover, the ED50 with Mus musculus [2] is 22.4 µmol/kg; in the series with Mus musculus [3], 29.3 µmol/kg; in the series listed under Mus musculus [5], 33.3 µmol/kg. In the series filed under Cavia porcellus, this compound registered an EC50 of 120 nM. In series [6], this compound returned an LD50 of 245 µmol/kg. Also, the half-life in [9] was 436 min.

In series [1], `CN(CC#CCN1CCCC1=O)CCBr` returned a K1 of 0.85 min⁻¹. The same compound showed a half-life in series [9] of 0.8 min.

In the case of `O=C1CCCN1CC#CCN1CCCC1` [OXOTREMORINE], the Ratio in series [10] is on record as 1. Besides, the ED50 came to 0.19 µmol/kg in the series with Mus musculus [2]; 0.29 µmol/kg with Mus musculus [3]; 0.59 µmol/kg with Mus musculus [4]; 0.1 µmol/kg in the series listed under Mus musculus [5]; 0.44 µmol/kg in the series with Mus musculus [8]. Besides, in the series filed under Cavia porcellus, the EC50 is 44 nM.
